In the library only some 3.5% were active in any assay of this set; here they are far more common.
Cneo AK release = Cryptococcus neoformans cell lysis inducers, primary screen, AK release luminescence, single concentration. C. neoformans lysis, adenylate kinase release luminescence, 4 h; normalised: neutral wells 0, clomiphene wells 100. lysis activity, % at 15 µM. 360,000 tested, 0.2% active. AID 651654, 2012;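 active = mean lysis activity across replicates of at least 80%, whatever share of replicates individually reach that level; inactive = mean lysis activity below 80%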
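Material: C. neoformans cells | Amount: Yeast cell density of 5 × 10^6 cells/mL | Medium: Fresh YPD growth medium | Dosing: Single dose | Times: Static 4 h at 37 °C with compound, 1 h detection | Detection: AK luminescence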
HIV Env fusion = inhibitors of HIV-1 Env-driven cell-cell fusion, primary screen, HeLa-JRFL effector, CEM21 target cells, luciferase. inhibition, % at 12.3 µM. 360,000 tested, 1.1% active. AID 651610, 2012;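 active = mean replicate inhibition score of at least 50 and every replicate individually at or above 50; inconclusive = only one of the two criteria met; inactive = mean below 50 and not all replicates reaching 50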;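 also: 0% = plate neutral controls and 100% = maraviroc near 300 nM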
esBAF inh = Bmi1 luciferase reporter increase in mESCs, primary screen, esBAF inhibitor project, mouse ES cells, Bmi1 luciferase knock-in, single point. reporter increase, % at 12.5 µM. 24 h; 100% = twice the neutral-well signal. 350,000 tested, 2% active; in the data active = activation above about 40%; inconclusive = no clear call, values can overlap the other calls;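 also: 0% = median of the plate's neutral control wells and 100% = double that signal; a rise in the Bmi1 reporter signal indicates esBAF inhibition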
ERAP1 HTS inh = human ERAP1 aminopeptidase inhibitors, primary screen, biochemical, single point, plate reader | inhibition, % at 10.7 µM | AID 652197, 2013 | recombinant ERAP1, Leu-AMC fluorescence, 60 min | 340,000 tested, 0.15% active | Endoplasmic reticulum aminopeptidase 1 (Homo sapiens), Q9NZ08;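 active = mean replicate inhibition of at least 30%, or all replicates individually reaching that 30% level; inactive = mean below 30% and not every replicate reaching it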;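 also: 0% = neutral control wells and 100% = L-leucinethiol positive control wells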
Wnt act = Wnt/beta-catenin pathway activators, primary screen, cell-based, plate reader, single point. activation, % at 9.35 µM. Wnt/beta-catenin reporter cell assay, activator. 300,000 tested, 1.2% active; in the data active = activation above about 30%, passing the limit was not always enough; inconclusive = no clear call, values can overlap the other calls;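 also: 0% = neutral control wells and 100% = positive control wells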
MITF TRPM1 HTS = activators of MITF-driven TRPM1 promoter reporter, primary screen, cell-based, SK-MEL-5, luciferase, single point; SK-MEL-5 TRPM1-promoter luciferase, 24 h; % of positive control, neutral wells = 0; activation, % at 12.5 µM; 300,000 tested, 0.75% active;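 active = mean activation of at least 80% with every replicate also reaching 80%; inconclusive = mean reaches 80% but some replicate falls short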;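 also: 0% = neutral control wells and 100% = parthenolide positive control wells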
Starred values were filed as active, the others as inactive; u = inconclusive; x = no result given; [ ] = remark or other dose.

SMILES	Cneo AK release	HIV Env fusion	esBAF inh	ERAP1 HTS inh	Wnt act	MITF TRPM1 HTS
CCC(N=c1cc(-c2ccc(OC)cc2)oc2ccc(C)cc12)C(=O)O (stereo unspecified)	x	-250	x	x	47*	53
Cc1noc(C)c1S(=O)(=O)N(C)C[C@@H]1OCCCC[C@@H](C)Oc2ccc(NC(=O)Nc3ccc(C(F)(F)F)cc3)cc2C(=O)N([C@H](C)CO)C[C@H]1C	5	83*[16.7 µM]	8	-1	x	x
CC(C)Sc1nnc(NC(=O)c2ccc3c(c2)OCO3)s1	0	-69	37	4	0	88*
CCOC(=O)c1c(C)oc2c1c(C(c1cccnc1)N1CCOCC1)c(O)c1ccccc12 (stereo unspecified)	x	x	69*	x	x	45
C/C=C/c1cnc2c(c1)C(=O)N([C@@H](C)CO)C[C@H](C)[C@H](CN(C)S(=O)(=O)c1ccc(OC)cc1)O2	-2	12[16.7 µM]	3	-1	x	x
CN=CC1=C(O)c2ccccc2C1=O	-1	-16	3	x	19	3
CN(C)C(=O)c1ccc(-c2ccc([C@@H]3[C@@H](CO)N(C(=O)C4CCOCC4)[C@H]3C#N)cc2)cc1	2	-7[16.7 µM]	11	0	x	x
CC(C)CC(=O)N1CC=CC[C@@H](c2ccc(Cl)cc2)N(Cc2ccc(Cl)cc2)C(=O)[C@@H]1Cc1ccccc1	1	76*	-15	-1	-12	2
O=C(O)CCSC(=S)N1CCOCC1	1	11	-6	2	1	-17
CCN(CC)C(=O)c1ncn2c1C(=O)NC[C@@H]2C	x	117*	x	1	-2	x
O=C(Oc1ccc(Cl)cc1)N1CCCCC1	0	-60	50*	x	x	x
O=C(N/N=C/C(Cl)=C/c1ccccc1)c1ccco1	-4	-51	70*	4	12	80
Cc1ccc(CNc2ccc3c(c2)ncn3C)cc1	-1	-55	70*	x	41*	79
Cn1c(-c2ccc(F)c(F)c2)cc2onc(-c3ccccc3)c2c1=O	0	-194	39	-1	64*	116*
COC(=O)Cc1ccc(NC(=O)c2ccc(Br)o2)cc1	x	x	57*	x	9	48
COC(=O)c1cccc(N2CCCC2=O)c1	-1	-18	-1	0	-2	3
CCCNC(=O)N1C[C@H]2[C@@H](c3ccccc31)[C@@H](CO)N2Cc1cccc(OC)c1	-2	x	4	-2	x	x
COc1ccc(CNC(=O)CC2C(=O)NCCN2C2Cc3ccccc3C2)cc1 (stereo unspecified)	-1	61*	-4	-3	0	8
O=C(c1ccccc1)c1nnc(-c2ccccc2F)o1	-13	-38	30	x	61*	x
CCCCn1c(SCC2CCCCO2)nc2cc(S(N)(=O)=O)ccc21 (stereo unspecified)	x	-77	x	x	40*	7
Clc1ccc2c(c1)-c1ccccc1C1=NCCN12	x	12	x	-3	5	x
COc1ccc2oc(=N)c(C(=O)Nc3ccc(F)cc3)cc2c1	x	-57	x	-3	4	43
COc1ccc(NC(=O)Nc2cccc3c2O[C@@H](CN(C)C(=O)Nc2ccc4c(c2)OCO4)[C@@H](C)CN([C@H](C)CO)C3=O)cc1	-3	x	9	-1	x	x
Clc1ccc(-c2cc3nc(NCc4cccc(Cl)c4)ccn3n2)cc1	-9	-152	76*	1	6	x
C[C@@H]1CN([C@H](C)CO)C(=O)c2cc(Br)cnc2O[C@H]1CN(C)C(=O)c1ccccn1	6	-7[16.7 µM]	1	4	x	x
SMILES	Cneo AK release	HIV Env fusion	esBAF inh	ERAP1 HTS inh	Wnt act	MITF TRPM1 HTS
CCc1ccc(C(=O)Nc2cc3c(cc2Cl)OCCCO3)cc1	-12	x	69*	x	x	109*
CCOC(=O)c1nnn(CC(=O)NC(=O)Nc2cccc(CC)c2)c1C(=O)OCC	x	-18	-8	x	36*	4
COc1ccc2oc(C(=O)NCCC(C)C)c(C)c2c1	1	-33	26	-4	-2	u
Cc1ccc(C(=O)c2c(C)oc3c2C(=O)C(=O)c2ccccc2-3)cc1	x	x	x	x	x	-26
O=C(/C=C/c1ccco1)NC(=S)Nc1cccc(-c2nc3ccccc3s2)c1	-3	x	-8	x	-2	-1
CCCc1nnc(NC(=O)c2c(O)c3c([nH]c2=O)CCCC3)s1	1	-58	x	x	-3	x
O=C(c1cc(COc2c(F)cccc2F)on1)N1CCC(c2ccccc2Cl)C1 (stereo unspecified)	x	-33	45*	0	-7	50
C[C@@H]1CN([C@@H](C)CO)C(=O)Cc2cc(NC(=O)Nc3ccc(F)cc3)ccc2O[C@@H]1CN(C)C(=O)Nc1ccc(F)cc1	-1	-7[16.7 µM]	-4	2	x	x
C[C@@H]1CN([C@H](C)CO)C(=O)Cc2cc(NC(=O)Nc3cccc4ccccc34)ccc2O[C@H]1CN(C)Cc1ccc(-c2ccccc2)cc1	x	-7[16.7 µM]	-8	0	x	x
Nc1c(C(=O)N2CCCCC2)sc(=S)n1-c1ccccc1	-4	1	13	x	x	0
O=[N+]([O-])c1ccc(N/N=C/c2cccs2)nc1	x	-79	x	1	56*	109*
O=C1[C@H](Cc2ccccc2)NCCCC[C@@H](c2ccco2)N1Cc1ccccc1	3	58*	2	x	1	6
Clc1ccsc1-c1csc(-c2cccnc2)n1	0	x	70*	x	x	11
CC(=O)N(C)C[C@H]1Oc2cc(-c3ccccc3C)ccc2S(=O)(=O)N([C@H](C)CO)C[C@H]1C	-4	9[16.7 µM]	2	0	x	x
O=[N+]([O-])c1ccccc1N=Nc1c(O)[nH]c2ccc(F)cc12	x	-73	x	-1	31*	25
O=C(c1ccncc1)N1CC2(C1)[C@@H](c1ccccc1)[C@@H](CO)N2CC1CCOCC1	x	x	x	0	x	x
COc1ccc(NC(=O)c2ccc(Cl)c(S(=O)(=O)N3CCc4ccccc4C3)c2)cn1	x	92*	-4	2	-2	x
Cc1cc(C)nc(NC(=O)Nc2ccc3c(c2)OCO3)c1	1	-61	x	-5	-6	47
CC(=O)N1N=C(c2ccc(Br)cc2)CC1c1ccc(Br)cc1 (stereo unspecified)	1	-26	61*	1	-3	x
CC(Nc1nc(-c2ccc(F)cc2)cs1)c1nc2cc(C(F)(F)F)ccc2n1CCOCCO (stereo unspecified)	1	3	5	2	-3	-14
CCc1ccc(-c2ccc(C(=O)O)cc2)nc1	2	-63	46*	x	26	34
CC(C)NC(=O)N(C)C[C@@H]1OCCCC[C@@H](C)Oc2ccc(NC(=O)CCCN(C)C)cc2C(=O)N([C@@H](C)CO)C[C@H]1C	1	-10[16.7 µM]	x	0	x	x
S=C(Nc1nc2c(s1)CCCC2)NC1CC1	5	-55	51*	1	11	52
Cc1noc(C)c1NC(=O)N(C)C[C@@H]1Oc2ccc(NS(=O)(=O)c3ccc(Cl)cc3)cc2CC(=O)N([C@H](C)CO)C[C@H]1C	-13	13[16.7 µM]	-3	0	x	x
